Screens as filed in PubChem.
Compounds with a hit are over-represented: about 2.1% of the library has one in this group of screens.
MC4R antag cAMP – MC4R antagonists of cAMP signaling, primary screen, cell-based, TR-FRET, antagonist arm of biased-ligand search | MC4R-expressing cells, MTII-stimulated cAMP, LANCE TR-FRET | 0.48% of 360,000 active | Melanocortin receptor 4 (Homo sapiens), P32245 | inhibition, % at 6.5 µM;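 active = inhibition above its plate's cutoff, the mean of tested wells on that plate plus 3 SD, cut at about 29% in these data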;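 also: 0% = Melanotan II alone and 100% = Melanotan II plus saturating MCL0020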
Target sequence (P32245 whole entry, looked up): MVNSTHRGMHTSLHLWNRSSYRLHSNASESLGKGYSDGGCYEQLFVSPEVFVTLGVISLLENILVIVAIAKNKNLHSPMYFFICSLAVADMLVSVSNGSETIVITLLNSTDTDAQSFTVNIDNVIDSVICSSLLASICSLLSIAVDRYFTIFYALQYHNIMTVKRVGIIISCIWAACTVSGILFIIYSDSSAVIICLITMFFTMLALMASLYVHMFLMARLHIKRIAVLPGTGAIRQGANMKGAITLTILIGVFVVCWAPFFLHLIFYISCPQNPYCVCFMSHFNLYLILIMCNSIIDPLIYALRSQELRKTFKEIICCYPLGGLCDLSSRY
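Assay system: human MC4R-expressing U2OS cells; reagent: Melanotan II stimulation of cells; dosing: 6.5 µM single dose; timing: compound 30 min, challenge 1 h, detection 1 h; signal: TR-FRET cAMP assay; replicates: one well per compound, no replicates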
SMARCA2 activ – SMARCA2 (BRM) function activators, primary screen, cell-based, luminescence, high throughput; MG213 cells, MMTV-luciferase reporter, dexamethasone, overnight; activation, % at 9.1 µM; 1% of 370,000 active; in the data active = activation above about 7.8%;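 also: 0% = vehicle wells and 100% = reference activator wells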
F508del corr – F508del CFTR correction, initial screen, CFBE line, single point; CFBE cells, YFP halide quenching; stimulated with forskolin plus potentiator P3; % fluorescence drop versus neutral controls; activity (quench increase), % at 7.58 µM; 0.36% of 350,000 active; AID 720511, 2013;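 active = mean added fluorescence quench of at least 8% versus neutral control, with both replicates also reaching 8%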;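 also: cells transiently co-express mutant CFTR-F508del with the halide-sensitive YFP; corrector assay measuring rescue of mutant channel to the surface after 24 h compound exposure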
MC4R barr agon – MC4R agonists recruiting beta-arrestin, primary screen, cell-based, luminescence, agonist arm of biased-ligand search; Melanocortin receptor 4 (Homo sapiens), P32245; U2OS MC4R beta-arrestin complementation; percent of melanotan II response, DMSO zero; activation, % at 8.9 µM; 0.98% of 360,000 active; AID 540308, 2011;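 active = activation above a per-plate cutoff, the mean activation of sample wells on that plate plus 3 SD, cut at about 8% in these data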
Numbers without * were called inactive.

For COc1cccc(NC(=O)N[C@H]2C=C[C@@H](CC(=O)Nc3ccccc3)O[C@@H]2CO)c1 the results were F508del corr 4.
Screening C[C@]12C=CC(=O)C=C1CC[C@@H]1C2[C@@H](O)C[C@@]2(C)C1CC[C@]2(O)C(=O)COC(=O)CCC(=O)O (some centres not stated) returned MC4R antag cAMP 3, SMARCA2 activ -2, F508del corr 8.2* and MC4R barr agon 2.
Screening CCN(CC)c1ccc2c(C)c(Cl)c(=O)oc2c1 returned MC4R antag cAMP 9, SMARCA2 activ 1, F508del corr 0 and MC4R barr agon 3.
O=C(Nc1ccccc1)c1ccc(-c2ccccc2Cl)o1 was read as MC4R antag cAMP 3, SMARCA2 activ 4, F508del corr -1 and MC4R barr agon 8.5*.
For O=C(O)c1ccccc1-c1nc(-c2ccccc2)c(-c2ccccc2)[nH]1 the results were MC4R antag cAMP 15, SMARCA2 activ -2, F508del corr 13* and MC4R barr agon -1.
COc1ccc2ccccc2c1/C=N/NC(=O)c1sc(N)c(C#N)c1C was read as MC4R antag cAMP -11, SMARCA2 activ -1, F508del corr -2 and MC4R barr agon 10*.
Screening Cc1cc(C)cc(NC(=O)Nc2ccc(-n3ccc(C(F)(F)F)n3)cc2)c1 returned MC4R antag cAMP 14, SMARCA2 activ -1, F508del corr -2 and MC4R barr agon 8.8*.
`Cc1noc(C)c1NC(=O)Nc1cccc2c1O[C@H](CN(C)S(=O)(=O)c1cccs1)[C@@H](C)CN([C@@H](C)CO)C2=O` gave F508del corr -3.
For Cc1ccc(S(=O)(=O)N(C)C[C@H]2OCCCC[C@H](C)Oc3ccc(NC(=O)c4ccccc4)cc3C(=O)N([C@@H](C)CO)C[C@H]2C)cc1 the results were F508del corr 0.
For O=C(CSC1=NCCS1)Nc1nc2c(s1)CCCC2 the results were MC4R antag cAMP 2, SMARCA2 activ 7.9* and MC4R barr agon -3.
Screening Brc1ccccc1Cn1c(-c2cscn2)nc2ccccc21 returned MC4R antag cAMP 0, SMARCA2 activ -1 and MC4R barr agon 9.3*.
`CC(C)NC(=O)N(C)C[C@@H]1OCCCC[C@@H](C)Oc2ccc(NS(=O)(=O)c3cn(C)cn3)cc2C(=O)N([C@H](C)CO)C[C@H]1C` gave F508del corr 0.
`Cc1cc(C)c(S(=O)(=O)N(C)CC(=O)NCc2ccccn2)c(C)c1` gave MC4R antag cAMP 1, SMARCA2 activ -1, F508del corr 2 and MC4R barr agon 0.
CCCNC(=O)Nc1ccc2c(c1)OC[C@@H](C)N(CCC(F)(F)F)C[C@H](C)[C@@H](OC)CN(C)C2=O was read as F508del corr 0.
Screening Cc1cccnc1NC(=O)c1ccc([N+](=O)[O-])o1 returned MC4R antag cAMP 0, SMARCA2 activ -1 and MC4R barr agon -4.
COc1ccc(Cc2nnc(NC(=O)c3ccc(F)cc3)s2)cc1OC was read as MC4R antag cAMP 8, SMARCA2 activ -2, F508del corr 8.6* and MC4R barr agon -1.
Screening O=C(Nc1ccc(F)cc1)N1C[C@@H]2[C@H](c3ccccc31)[C@@H](CO)N2C(=O)c1ccccc1F returned F508del corr 3.
`CN(C)C(CNS(=O)(=O)c1cc([N+](=O)[O-])ccc1Cl)c1ccco1` (configuration not stated) gave MC4R antag cAMP -10, SMARCA2 activ 7.8*, F508del corr 1 and MC4R barr agon 1.
CCCNC(=O)Nc1ccc2c(c1)C(=O)N(C)C[C@H](OC)[C@H](C)CN(CCC)[C@@H](C)CO2 was read as F508del corr 1.
CC(=O)c1cnc2cc(-c3ccccc3)nn2c1C was read as MC4R antag cAMP 9, SMARCA2 activ 2 and MC4R barr agon 0.
For Cc1ccc(O)c(C(=O)CC(=O)c2ccc(C(C)(C)C)cc2)c1 the results were MC4R antag cAMP 2, SMARCA2 activ 1, F508del corr 2 and MC4R barr agon 12*.
`CCNC(=O)C1(C)CCN(C(=O)c2cc(F)ccc2C)C1` (configuration not stated) gave MC4R antag cAMP 6, SMARCA2 activ 1, F508del corr 16* and MC4R barr agon 1.
For O=C(COc1ccc2ccccc2c1)Nc1cccnc1Cl the results were MC4R antag cAMP 13, SMARCA2 activ 5, F508del corr 0 and MC4R barr agon 8.3*.
Cc1noc(C)c1S(=O)(=O)Nc1ccc2c(c1)C(=O)N([C@@H](C)CO)C[C@@H](C)[C@H](CN(C)S(=O)(=O)c1cccs1)OCCCC[C@@H](C)O2 was read as F508del corr 1.
`Cc1cc(C)c(C)c(OCCOCCN2CCN(C)CC2)c1` gave MC4R antag cAMP 2, SMARCA2 activ -3 and MC4R barr agon -3.
Screening C[C@@H]1CCCCO[C@@H](CN(C)C(=O)Nc2cccc3ccccc23)[C@H](C)CN([C@@H](C)CO)C(=O)c2cc(NS(=O)(=O)c3ccc(F)cc3)ccc2O1 returned F508del corr 0.
For CN1C(=O)c2cc(NC(=O)c3ccccc3)ccc2OC[C@H]2O[C@@H](CC(=O)NC3CCCC3)CC[C@@H]21 the results were F508del corr 0.
Cc1cc2c(cc1C)CSC(c1ccc(O)cc1)SC2 was read as MC4R antag cAMP -5, SMARCA2 activ -2, F508del corr 0 and MC4R barr agon 8.6*.
For Cc1ccc(NC(=O)c2ccc(NCCCN3CCOCC3)c([N+](=O)[O-])c2)cc1Cl the results were MC4R antag cAMP -7, SMARCA2 activ -3 and MC4R barr agon -1.
`CCOC(=O)CSc1nc2ccccc2c(=O)n1-c1ccc(C(=O)NCCOC)cc1` gave MC4R antag cAMP 0, SMARCA2 activ 1 and MC4R barr agon 3.
CC(C)C[C@H]1CN([C@@H](CC(C)C)CN2CCC[C@@H]2CN2C(=S)NC[C@@H]2Cc2ccc(O)cc2)C(=S)N1CCc1ccccc1 was read as SMARCA2 activ 0 and F508del corr 8.8*.
For COc1ccccc1NC(=S)N(Cc1ccco1)Cc1cc2cc(C)cc(C)c2[nH]c1=O the results were MC4R antag cAMP -5, SMARCA2 activ 0, F508del corr 10* and MC4R barr agon 0.
Screening N#C[C@H]1[C@@H](c2ccc(C3=CCCCC3)cc2)[C@H](CO)N1C(=O)NC1CCCC1 returned F508del corr 0.
For CC(C)C[C@H]1CN([C@@H](Cc2ccc(O)cc2)CN2CCC[C@H]2CN2C(=O)C(=O)NC[C@@H]2Cc2ccccc2)C(=O)C(=O)N1CC1CCCCC1 the results were SMARCA2 activ -5 and F508del corr 8.4*.
